The source of these data is paper PMC5928661 (Molecular Medicine Reports, 2018).

The target in data set [1] is T1, MRP4 (HepG2.A64 cells) (Homo sapiens, UniProt O15439).
T1 sequence (O15439 1-1325): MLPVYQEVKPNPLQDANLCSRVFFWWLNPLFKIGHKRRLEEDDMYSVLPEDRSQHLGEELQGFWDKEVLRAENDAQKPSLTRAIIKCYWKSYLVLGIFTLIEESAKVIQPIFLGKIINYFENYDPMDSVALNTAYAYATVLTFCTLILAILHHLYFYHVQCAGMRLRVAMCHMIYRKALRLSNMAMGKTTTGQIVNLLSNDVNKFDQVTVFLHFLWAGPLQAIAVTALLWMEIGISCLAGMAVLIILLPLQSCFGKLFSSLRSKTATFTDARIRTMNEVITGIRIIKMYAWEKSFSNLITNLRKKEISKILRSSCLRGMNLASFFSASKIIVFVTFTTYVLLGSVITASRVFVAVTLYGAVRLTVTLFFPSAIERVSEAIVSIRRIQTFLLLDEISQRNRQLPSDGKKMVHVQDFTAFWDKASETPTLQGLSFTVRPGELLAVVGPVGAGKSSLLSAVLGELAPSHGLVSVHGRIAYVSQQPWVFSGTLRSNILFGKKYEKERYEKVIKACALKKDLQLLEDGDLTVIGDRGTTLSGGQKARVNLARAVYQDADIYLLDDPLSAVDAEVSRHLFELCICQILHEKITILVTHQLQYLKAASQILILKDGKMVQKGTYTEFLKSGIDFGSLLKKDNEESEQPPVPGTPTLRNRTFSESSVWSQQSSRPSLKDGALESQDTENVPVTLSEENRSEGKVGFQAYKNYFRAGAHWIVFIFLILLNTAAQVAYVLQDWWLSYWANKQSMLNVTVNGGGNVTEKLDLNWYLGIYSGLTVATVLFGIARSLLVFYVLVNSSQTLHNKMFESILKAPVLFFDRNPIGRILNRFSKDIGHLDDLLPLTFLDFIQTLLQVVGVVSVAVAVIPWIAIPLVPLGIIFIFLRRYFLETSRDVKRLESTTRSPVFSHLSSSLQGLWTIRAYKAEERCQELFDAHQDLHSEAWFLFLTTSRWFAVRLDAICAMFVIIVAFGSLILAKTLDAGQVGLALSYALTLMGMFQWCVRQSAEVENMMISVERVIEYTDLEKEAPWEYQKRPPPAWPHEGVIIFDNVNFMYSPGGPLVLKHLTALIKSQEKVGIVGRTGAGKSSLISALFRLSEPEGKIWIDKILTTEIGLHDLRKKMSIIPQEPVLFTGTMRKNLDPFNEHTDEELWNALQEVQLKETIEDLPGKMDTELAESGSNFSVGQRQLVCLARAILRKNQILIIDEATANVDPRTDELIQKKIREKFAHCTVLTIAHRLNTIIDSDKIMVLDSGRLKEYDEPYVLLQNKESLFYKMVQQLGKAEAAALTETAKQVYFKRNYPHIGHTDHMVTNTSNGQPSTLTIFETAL
The class given is in vitro ADME. Particulars: HepG2.A64, drug 4 days, 5 µM MK571 4 h, LCMS.

The target of data set [2] is T2, MRP4 (HepG2.4D14 cells) (Homo sapiens, UniProt O15439).
T2 sequence (O15439 1-1325): T1 sequence (O15439 1-1325)
The class given is in vitro ADME. As to conditions: HepG2.4D14, drug 4 days, 5 µM MK571 48 h, LCMS.

The test system of data set [3] is wild-type HBV (HepG2.4D14 cells). The experiment in a line: Cell-based antiviral assay, supernatant HBV DNA by qPCR. As to conditions: Hepatitis B virus, 96 h, read-out: EC50 against HBV. A general note: Real-time PCR tracks product formation cycle by cycle.
The subject of data set [4] is ETV-resistant HBV (HepG2.A64 cells). The description is as above. Set-up: species or system hepatitis B virus. Particulars: for EC50: Hepatitis B virus, HepG2.A64, 96 h, read-out: EC50 against HBV.
The subject of data set [5] is HepG2.A64 cells. Kind of data set: Cell proliferation. The class given is cell-based, human. As to conditions: HepG2.A64, CCK-8, 96 h. Put shortly: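 HepG2-derived cells carrying ETV-resistant HBV, kept in DMEM with 10% FBS, penicillin-streptomycin and 300 µg/ml geneticin at 37°C, 5% CO2. Seeded at 3×10^3 cells/well; after 24 h, drug dilution series in conditioned medium were added and renewed every other day for 4 days. CCK-8 was added, then 1~4 h incubation and absorbance at 450 nm. Five replicates, three independent experiments; IC50 calculated.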

As to `C[C@H](Cn1cnc2c(N)ncnc21)OCP(=O)(O)O` [TFV, tenofovir], the “Extracellular concentration in presence of MK571 vs control (absence of MK571)” value in data set [1] and in data set [2] was “slightly reduced” each time. Moreover, the “Intracellular accumulation in presence of MK571 vs control (absence of MK571)” value in data set [1] and in data set [2] was “markedly increased” in each case. The EC50 in data set [3] came out at 3.24 ± 0.01 µM; in data set [4], 11.43 ± 0.09 µM. Also, in data set [4] (HepG2.A64 vs HepG2.4D14), the “Fold resistance (mutant EC50 to wild-type EC50)” value worked out at 3.5 fold. Further, in data set [5], the “Doses at which apparent cytotoxicity was observed” value (from here on “Doses”) is “above 10 µM”.

On to `Nc1ccn([C@@H]2CS[C@H](CO)O2)c(=O)n1` [LAM, lamivudine], for which the “Extracellular concentration in presence of MK571 vs control (absence of MK571)” value in data set [1] and in data set [2] was “slightly reduced” each time. Besides, the values for the EC50 in data set [3] and in data set [4] were 4.14 ± 0.03 µM and 5.94 ± 0.2 µM, respectively. Moreover, the “Doses” value in data set [5] is “above 10 µM”.

For the molecule `CN(C)C(=O)CCSC(SCCC(=O)O)c1cccc(/C=C/c2ccc3ccc(Cl)cc3n2)c1` (stereo not shown) [MK571, 3-([(3-(2-[7-chloro-2-quinolinyl]ethyl)phenyl]-[(3-dimethylamino-3-oxoporphyl)-thio)-methyl]-thio) propanoic acid], in data set [5], the “Doses” value is given as “above 10 µM”.

Consider `C=C1[C@H](CO)[C@@H](O)C[C@@H]1n1cnc2c(=O)[nH]c(N)nc21` [ETV, entecavir], for which the “Extracellular concentration in presence of MK571 vs control (absence of MK571)” value in data set [1] and in data set [2] was “slightly reduced” in each case. Also, the figures for the EC50 in data set [3] and in data set [4] were 0.13 ± 0.02 µM and 6.28 ± 0.07 µM, respectively. Moreover, the “Doses” value in data set [5] was “above 10 µM”.

In general, EC50 refers to the concentration needed to bring the measured effect to its halfway point.
